Source: PMC5012948 (ChemMedChem, 2016)
Values joined by “and” are separate entries in the source; they are usually repeats but may differ in a detail not shown here. Equal entries are not always repeated. Where two headings read alike, the source gives them in different places. One block for each molecule: values may come before it.

How the values were obtained:
[1] = tested on: S. aureus; test: Synergy/antagonism two-drug combination assay; format: cell-based, Staphylococcus aureus
How it was run: (§1)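 Checkerboard-style two-drug combinations of the test compound with antibiotics. Conversely, the test compound ran as a 3× gradient, 40 μg/mL to 18 ng/mL, with each antibiotic at half its MIC. New MICs came from Gompertz fits.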

[2] = tested on: B. subtilis and S. aureus; test: Synergy/antagonism assays, average FICI over both organisms; format: cell-based; conditions: drugs in combination with 10, both organisms, n = 24
How it was run: as §1

[3] = tested on: B. subtilis; test: Synergy/antagonism two-drug combination assay; format: cell-based, Bacillus subtilis; conditions: 10 + sulfamethoxazole
How it was run: as §1

[4] = tested on: S. aureus (Newman strain); test: S. aureus cell growth inhibition; format: cell-based, Staphylococcus aureus
[5] = tested on: coupling enzymes (phosphatase and purine nucleoside phosphorylase); test: Control: inhibition of the coupling enzymes by high FPP and IPP; format: biochemical
[6] = target: SaHepPPS (Staphylococcus aureus, UniProt Q2FYG6); test: biochemical; format: biochemical; conditions: for Kd: substrate inhibition at high substrate concentrations
[7] = tested on: human FPPS; conditions: cited from earlier work

Compound: CCCCCCCCCCCCC[n+]1ccn(CC(P(=O)([O-])O)P(=O)(O)O)c1 (centres unmarked) [compound 10]
FICI ([1]; 10 + ampicillin): 1.40 | FICI ([1]; 10 + tetracycline): 1.85 | FICIavg [2]: 1.43 ± 0.37 | FICI [3]: 1.73 | IC50 for S. aureus cell growth inhibition [4]: 7 µg/mL

Compound: CC(C)=CCC/C(C)=C/CC/C(C)=C/CO[P@@](=O)(O)OP(=O)(O)O (stereo in doubt) [FPP, farnesyl diphosphate]
inhibition of the coupling enzymes [5]: this is not the case | Kd ([6]; Kd (dissociation constant for the inhibitory SES ternary complex)): 35 µM and ~35 µM

inhibition of the coupling enzymes [5]: this is not the case | Kd ([6]; read-out: Kd (dissociation constant for the inhibitory SES ternary complex)): 300 ± 40 µM
Compound: C=C(C)CCOP(=O)(O)OP(=O)(O)O [IPP, isopentenyl diphosphate]

Compound: O=P(O)(O)C(O)(Cn1ccnc1)P(=O)(O)O [compound 15, zoledronate]
activity against human FPPS [7]: potent activity | IC50 [6]: ~100 µM

Compound: CC(C)=CCC/C(C)=C/CC/C(C)=C/CC/C(C)=C/COP(=O)(O)OP(=O)(O)O [GGPP, geranylgeranyl diphosphate]
Km ([6]; GGPP as substrate): 652 µM | Vmax ([6]; GGPP as substrate): 2.2 µM/min | substrate-inhibition effect at high concentrations ([6]; high concentrations): did not exhibit the substrate-inhibition effect
